# Bioassay records deposited in PubChem by The Scripps Research Institute Molecular Screening Center.
# TRPN1 ag = activates the zebrafish TRPN1 channel; hit rate 0.18% among 220,000; activation, % at 3 µM; AID 1424; HEK293 zebrafish TRPN1-YFP, Fluo-8 calcium fluorescence; 100% = response to 87 µM carbachol;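 active means activation above its plate's cutoff, the mean activation of test wells on that plate plus 3 SD, cut at about 19% in these data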
#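 Control set: carbachol 87 µM as high control, DMSO as low control; system: HEK293 stable line with zebrafish TRPN1-YFP; read-out: % activation versus carbachol response; detection: intracellular calcium fluorescence with Fluo-8; doses: single test compound dose, 3 µM nominal, 0.3% DMSO; schedule: dye 1 h 37 °C plus 30 min RT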
# TRPML3 ag = human mucolipin-3 channel agonism; activation, % at 3 µM; hit rate 0.29% among 220,000; HEK293 TRPML3-YFP, Fluo-8 calcium fluorescence; 100% = the carbachol control signal;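 active means activation above its plate's cutoff, the mean activation of the plate's test wells plus 3 SD, cut at about 12% in these data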
# Target sequence (Q8TDD5 whole entry, looked up): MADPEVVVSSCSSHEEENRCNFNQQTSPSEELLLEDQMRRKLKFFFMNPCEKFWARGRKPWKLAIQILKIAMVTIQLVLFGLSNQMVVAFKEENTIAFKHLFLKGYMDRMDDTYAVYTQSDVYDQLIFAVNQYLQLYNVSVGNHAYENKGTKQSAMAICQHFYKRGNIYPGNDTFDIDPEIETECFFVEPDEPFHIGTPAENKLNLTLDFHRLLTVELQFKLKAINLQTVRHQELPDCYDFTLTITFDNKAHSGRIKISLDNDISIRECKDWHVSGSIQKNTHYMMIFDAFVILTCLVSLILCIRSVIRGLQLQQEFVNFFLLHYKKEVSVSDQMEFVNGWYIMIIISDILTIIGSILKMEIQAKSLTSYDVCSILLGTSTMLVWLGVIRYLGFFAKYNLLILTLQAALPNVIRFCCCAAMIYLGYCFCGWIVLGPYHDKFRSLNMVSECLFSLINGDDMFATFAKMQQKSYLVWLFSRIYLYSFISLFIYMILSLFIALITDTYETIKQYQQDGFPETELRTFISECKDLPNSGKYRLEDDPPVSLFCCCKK
#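 Test system: TRPML3-YFP stable HEK293 cells. Doses: single point at 3 µM. Incubation: dye loading 1 h 37 °C then 30 min ambient, 125 s read. Signal: Fluo-8 calcium dye fluorescence, ex 470-495, em 515-575 nm. Measure: percent activation from peak-to-basal fluorescence ratio, scaled between DMSO and carbachol.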
# M1 ag parental = nonselective activator or artifact in parental CHO-K1 cells; hit rate 0.48% among 360,000; AID 602248; Fluo-8 calcium fluorescence; scaled to maximal ATP response, vehicle zero; activation, % at 3 µM; in the data active means activation above about 15%;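 further: untransfected CHO-K1 host cells lacking M1 receptor as counterscreen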
# CHO-K1 Ca antag = nonselective inhibitor or artifact in parental CHO-K1 cells; hit rate 0.6% among 360,000; ATP-induced calcium, Fluo-8 fluorescence; inhibition, % at 3 µM;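 active means inhibition above a per-plate cutoff, the plate's mean sample inhibition plus 3 SD, cut at about 24% in these data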
# M1 PAM parental = M1 PAM counterscreen hit in parental CHO-K1 cells. ATP EC20, Fluo-8 calcium fluorescence; 0% at ATP EC20, 100% at ATP max. activation, % at 3 µM. hit rate 0.02% among 360,000. AID 602247;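 active means activation above the run cutoff, the mean activation of all test compounds plus 3 SD, cut at about 40% in these data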;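 further: peak over basal fluorescence ratio in a 140 s read after ATP addition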
# Hits are given with their value; i = inactive; nt = no result given. Hits are enriched below; roughly 1.2% of the tested compounds scored in any of these assays.
SMILES,TRPN1 ag,TRPML3 ag,M1 ag parental,CHO-K1 Ca antag,M1 PAM parental
CSCCNC(=O)C1(C)CCN1C(=O)c1ccc(C(C)(C)C)cc1 (centres undefined),nt,nt,i,i,i
N#Cc1ccc(NC(=O)Nc2cccc(C#N)c2)cc1,23,12,18,31,i
CCOC(=O)C1=CCN(S(=O)(=O)c2ccc(Br)cc2)C1c1ccc(C)cc1 (centres undefined),nt,nt,i,i,i
CC(C)c1nnc(N2C(=O)C(O)=C(C(=O)c3cccs3)C2c2ccccc2)s1 (centres undefined),183,114,i,i,i
COc1ccc(NC2=CC(c3cccc(OC)c3)N(c3ccc(OC)cc3)C2=O)cc1 (centres undefined),i,i,i,36.7,i
CC(=O)c1ccc(NS(=O)(=O)c2ccc(C)cc2)cc1,i,i,i,27,i
O=[N+]([O-])c1ccc(NC(=S)NCCc2ccccc2)cc1,19,12,i,i,i
CSC1=NSC2=NC(=O)/C(=C\c3cccs3)C(=N)N12,i,i,i,i,i
c1cn2c(-c3ccc(N4CCOCC4)cc3)cncc2n1,nt,nt,i,i,i
CC(=O)Nc1cc(-c2ccc(S(C)(=O)=O)cc2)cn2c(-c3ccc(F)c(Cl)c3)cnc12,nt,nt,i,i,i
CCn1c(C)nc2cc(C(=O)OC(C(F)(F)C(F)F)C(F)(F)C(F)F)ccc21,i,i,i,45,i
CC(C)C[C@H]1CN(CCCC[C@H]2CNC(=O)C(=O)N2CCc2ccc(O)cc2)C(=O)C(=O)N1CCc1ccc(O)cc1,nt,nt,i,i,i
Cc1ccc2nc(SCC(=O)Nc3cccc([N+](=O)[O-])c3)[nH]c2c1,i,i,16,i,i
CCOC(=O)[C@]12CCCC=C1N(Cc1ccc(Cl)cc1Cl)C(=O)[C@H](CC(=O)NCCc1ccccc1OC)C2,nt,nt,i,i,i
O[C@@H]1CN(Cc2cccs2)[C@@H](c2ccc(Cl)cc2)C[C@H]1n1cc(-c2ccc(F)cc2)nn1,nt,nt,i,i,i
O=C(NC1CCCCC1)c1ccc(S(=O)(=O)NCc2ccco2)cc1,i,i,i,i,i
CCC1(CC)NC(=O)N(CC(=O)N2CCc3ccccc32)C1=O,nt,nt,i,i,i
Cc1ccc(C2(C)NC(=O)N(CC(=O)N3CCc4ccccc43)C2=O)cc1 (centres undefined),nt,nt,19.9,i,i
N#C/C(=C\c1coc2ccc(O)cc2c1=O)C(=O)Nc1nc2ccccc2s1,222,64,58,40,i
OC(c1ccc(-c2ccccc2)cc1)c1ncc(-c2cccc(F)c2)[nH]1 (centres undefined),nt,nt,i,i,i
Cc1ccc(NC(=O)CSCC(=O)N(C)Cc2c(F)cccc2Cl)cc1,nt,nt,i,i,i
Cn1c(=O)c(NC2CCCCC2)c2c3c(cccc31)C(=O)c1ccccc1-2,i,i,16,i,i
COc1ccc(C(=O)N2CCN(S(=O)(=O)c3ccc(Cl)cc3)CC2)cc1OC,i,i,i,i,i
CCOC(=O)c1c(C)[nH]c(C(=O)COC(=O)COc2ccc(OC)cc2)c1C,i,i,16,i,i
CN(C)c1nc2ccccc2n(C)c1=O,i,i,i,24,i
SMILES,TRPN1 ag,TRPML3 ag,M1 ag parental,CHO-K1 Ca antag,M1 PAM parental
COc1ccc(C(O)c2nc(-c3ccccc3C)cs2)cc1 (centres undefined),nt,nt,i,i,i
O=C(COc1ccc(S(=O)(=O)NC2CCCCC2)cc1)NCc1cccnc1,i,i,i,i,i
CCN1CCN(S(=O)(=O)c2ccc(Cl)c(C(=O)N(C)Cc3ccccc3)c2)CC1,nt,nt,i,24,i
CC(C)NS(=O)(=O)c1ccc(NC(=O)C(C)Oc2ccc(C(=O)c3ccccc3)cc2)cc1 (centres undefined),50,21,44,51,i
CCCCN1C(=O)/C(=C/C=C2\SCCN2C)SC1=S,i,i,16,i,i
Nc1ccc2nc3c(=O)n(CCc4ccccc4)c(=O)[nH]c3nc2c1,90.8,22.8,52.7,i,i
Cc1ccc(NC(=O)c2ccc(OC(=O)c3ccco3)cc2)cc1,i,i,i,i,i
CC(C1CC1)N(Cc1ccccc1)C(=S)Nc1ccccc1Cl (centres undefined),i,i,18,i,i
COC(=O)[C@H](Cc1c[nH]c2ccccc12)NC(=O)CCCc1c[nH]c2ccccc12,nt,nt,16.1,i,i
Cc1cccc(OCC(=O)OCC(=O)Nc2sccc2C(N)=O)c1,nt,nt,20,i,i
Cn1c(/C=C/N2CCOCC2)c(C(=O)c2ccc(Br)cc2)c(=O)n(C)c1=O,i,i,i,i,i
CCn1c(C)nc2cc(C(=O)NNC(=O)c3ccc(C)cc3)ccc21,nt,nt,i,i,i
CSC1=NSC2=NC(=O)/C(=C/c3coc4ccccc4c3=O)C(=N)N12,36,i,45,35,i
OCCCCCNc1ncnc2ccccc12,i,i,15,i,i
COCCNC(=O)C1CCC(Cn2c(=S)[nH]c3ccccc3c2=O)CC1 (centres undefined),i,i,i,30.1,i
O=C(c1nc2ccc(Cl)cn2c1CN1CCC[C@H]1CO)N1CCc2ccccc2C1,nt,nt,i,i,i
O=[N+]([O-])c1ccc(N2CCN(c3ccc([N+](=O)[O-])cc3CO)CC2)c(CO)c1,nt,nt,18,i,i
O=C(O)[C@@H](c1ccccc1)N1Cc2ccccc2C1=O,i,i,i,30.3,i
COc1ccc2c(c1OC)C(=O)OC2,i,i,i,i,i
COc1cccc(NC(=O)Nc2cccs2)c1,i,i,i,i,i
O=C(NCc1ccccc1)C1Cc2c(-c3ccc(Cl)cc3)ccnc2O1 (centres undefined),nt,nt,i,i,i
CC(=O)c1ccc(NS(=O)(=O)c2ccc(C(C)(C)C)cc2)cc1,i,i,i,i,i
O=C(Nc1ccccc1)c1cccc(NC(=O)c2ccco2)c1,nt,nt,i,i,i
Cc1ccccc1CN1C(=O)c2ccccc2C1c1nnnn1-c1ccc2c(c1)OCCO2 (centres undefined),nt,nt,i,i,i
CC(=O)c1ccc(OCc2cn(CC(=O)c3ccc(O)cc3)nn2)c(C)c1,nt,nt,i,i,i
SMILES,TRPN1 ag,TRPML3 ag,M1 ag parental,CHO-K1 Ca antag,M1 PAM parental
CN1CCS/C1=C/C=C1\SC(=S)N(CC(=O)O)C1=O,21,i,26,i,i
CCC(=O)c1ccc(OCC(O)CNCCc2ccc(Cl)cc2)cc1 (centres undefined),nt,nt,15.2,i,i
Cc1ccc(S(=O)(=O)N(Cc2ccccc2)Cc2ccco2)cc1,i,45,i,i,i
O=C(CN1CCN(Cc2ccccc2Cl)CC1)N/N=C/C=C/c1ccccc1[N+](=O)[O-],i,i,i,27,i
N=C1/C(=C\c2coc3ccccc3c2=O)C(=O)N=C2SC=CN12,176,66,83,31,i
O=C(Cn1c(-c2ccccn2)nc2ccccc21)N/N=C/c1cccnc1,i,i,i,i,i
